Measured values from ChEMBL document CHEMBL5030510, “Designed β-Hairpins Inhibit LDH5 Oligomerization and Enzymatic Activity” (J Med Chem, 2021).
The source made the active and inactive calls. No cut-off for these calls is given here. Where a SMILES comes first, the peptide text is derived from it. Bridges are numbered along the chain shown (N, C = ends).

Columns and labels:
[1] = biological target: T1, L-lactate dehydrogenase A chain (Homo sapiens, UniProt P00338); assay: Binding affinity to recombinant full length N-terminal His-tagged human LDHA expressed in Escherichia coli at up to 100 uM measured after 2 hrs by Alexa Fluor 488 based fluorescence polarization assay; settings: dose microM <=100, time 2.0 hrs
Outline: (§1)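 Competition FP: LDH5 held 2 min in 0.1 M glycine pH 2.5, then inhibitor added at the reassociation step with Alexa488-labeled cGm peptide (final 12 nM) in 0.25 M phosphate pH 7.6, 1 mM EDTA, with 152.5 nM LDH5. Incubated 2 h at room temperature. FP read at ex 485/em 520 nm. 100% set by probe plus LDH5 alone.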

[2] = biological target: T1, L-lactate dehydrogenase A chain; assay: Binding affinity to recombinant full length N-terminal His-tagged human LDHA expressed in Escherichia coli at 12 nM measured after 2 hrs by Alexa Fluor 488 based fluorescence polarization assay relative to control
Outline: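 Direct binding FP: LDH5 two-fold serial dilution from 3.375 µM in 0.01 M phosphate pH 7.4, 1 mM EDTA. Held 2 min in glycine pH 2.5, then labeled peptide added (final 12 nM) in 0.25 M phosphate pH 7.6, 1 mM EDTA. Incubated 2 h at RT. FP read at ex 485/em 520 nm. Saturation signal fitted by non-linear regression and set as 100% binding.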

[3] = biological target: T1, L-lactate dehydrogenase A chain; assay: Binding affinity to recombinant full length N-terminal His-tagged human LDHA expressed in Escherichia coli assessed as reduction in fluorecence polarization measured after 2 hrs by Alexa Fluor 488 based fluorescence polarization assay; outline: as §1
[4] = biological target: T1, L-lactate dehydrogenase A chain; assay: Inhibition of recombinant full length N-terminal His-tagged human LDHA oligomerization expressed in Escherichia coli at 150 uM at pH 2.5 to 7.4 measured after 2 hrs by SDS-PAGE analysis
Outline: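 Oligomer state: LDHA (1.3 µM) acidified 2 min with 0.1 M glycine pH 2.5, then peptide added in 0.25 M phosphate pH 7.6, 1 mM EDTA, for 2 h at RT. Cross-linked with glutaraldehyde (5% stock), heated 3 min at 85 °C in LDS buffer, and run on 4–12% Bis-Tris gel in MES buffer.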

[5] = biological target: T1, L-lactate dehydrogenase A chain; assay: Binding affinity to recombinant full length N-terminal His-tagged human LDHA expressed in Escherichia coli assessed as reduction in fluorecence polarization at up to 10000 nM measured after 2 hrs by Alexa Fluor 488 based fluorescence polarization assay; settings: dose nM <=10000, time 2.0 hrs; outline: as §1

Activity [1] | Activity [2] [%] | Activity [3] | inhibition [4] | Activity [5] | Compound
Active | 50 | Dose-Dependent Effect | – | – | CC(C)C[C@@H]1NC(=O)[C@H](CCCNC(=N)N)NC(=O)[C@H](CCCNC(=N)N)NC(=O)[C@@H](NC(=O)[C@@H](N)CCCCN)CSSC[C@@H](C(=O)N[C@@H](CCCNC(=N)N)C(=O)NCC(=O)N[C@@H](CCCNC(=N)N)C(=O)O)NC(=O)[C@H](Cc2ccc(O)cc2)NC(=O)[C@H]([C@@H](C)O)NC(=O)[C@H](C(C)C)NC(=O)[C@@H]2CSSC[C@H](NC1=O)C(=O)N[C@@H](Cc1ccc(O)cc1)C(=O)N[C@@H](CCCNC(=N)N)C(=O)N[C@@H](CCC(N)=O)C(=O)N[C@@H](CCCNC(=N)N)C(=O)N2 (H-KCRRLCYRQRCVTYCRGR-OH; disulfide 2-15, 6-11)
– | – | – | inactive | inactive | O=C1N[C@](c2ccc(N3CCOCC3)cc2)(c2ccsc2)CC(O)=C1Sc1ccccc1Cl
